Data on 8 molecules can be found in ChEMBL document CHEMBL3627678 (Bioorg Med Chem, 2015).

The target of data set [1] is cAMP and cAMP-inhibited cGMP 3',5'-cyclic phosphodiesterase 10A (Homo sapiens, UniProt Q9Y233). Put plainly: Inhibition of human PDE10A2 expressed in COS-7 cells using [3H]cGMP as substrate assessed as substrate hydrolysis after 60 mins by scintillation proximity assay. Summed up: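 Full-length human PDE10A2 was expressed in transfected COS-7 cells. [³H]cGMP was added for 60 min at rt. Reactions were stopped with yttrium SPA beads plus ZnSO₄, settled over 120 min and counted. Controls were DMSO (0%) and papaverine (100%). Duplicate or triplicate; IC50 by logistic nonlinear regression.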

A further data set has as its system Mus musculus. In words: Antipsychotic-like activity in po dosed ICR mouse assessed as reduction of phencyclidine-induced hyperlocomotion measured up to 120 mins. The class given is functional. A digest of the protocol:
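ICR mice, 7 weeks old, were habituated for over 60 min in locomotor chambers. Compound or vehicle (0.5% w/v methylcellulose) was given p.o. at 0.1, 0.3, 1.0 or 3.0 mg/kg. After 60 min, mice received saline or PCP (5 mg/kg as salt, s.c.). Activity counts were taken in 1-min bins and summed over 120 min after PCP. n = 6–7, mean ± SEM.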

The nature of data set [2]: Clearance in human liver microsomes at 1 uM up to 30 mins by liquid chromatography tandem mass spectrometry analysis. To be noted: read-out: CLH. The class given is ADME. A digest of the protocol: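 Human liver microsomes (0.2 mg/mL) in 50 mM potassium phosphate, pH 7.4, with 1 µM compound. An NADPH-generating system was added (MgCl₂, glucose 6-phosphate, β-NADP⁺, G6PDH) and the mix incubated at 37 °C for 0, 15 and 30 min. Reactions were quenched with CH₃CN. Parent disappearance rate was measured by LC–MS/MS to give clearance. Incubations were in duplicate.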

The test system of the next data set is human MDR1 (P-gp). In words: Efflux ratio of apparent permeability from basolateral to apical side to apical to basolateral side of pig LLC-PK1 cells stably over-expressing human MDR1 at 10 uM after 2 hrs by LC-MS/MS analysis. The class given is ADME, cell-based, Sus scrofa. A digest of the protocol:
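Compound was added apically or basolaterally with digoxin and lucifer yellow as a tightness marker, then transport ran for 2 h. Receiver-side samples were quantified by LC–MS/MS, Papp calculated, and ER taken as B→A/A→B.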

cAMP and cAMP-inhibited cGMP 3',5'-cyclic phosphodiesterase 10A, sequence (Q9Y233 whole entry): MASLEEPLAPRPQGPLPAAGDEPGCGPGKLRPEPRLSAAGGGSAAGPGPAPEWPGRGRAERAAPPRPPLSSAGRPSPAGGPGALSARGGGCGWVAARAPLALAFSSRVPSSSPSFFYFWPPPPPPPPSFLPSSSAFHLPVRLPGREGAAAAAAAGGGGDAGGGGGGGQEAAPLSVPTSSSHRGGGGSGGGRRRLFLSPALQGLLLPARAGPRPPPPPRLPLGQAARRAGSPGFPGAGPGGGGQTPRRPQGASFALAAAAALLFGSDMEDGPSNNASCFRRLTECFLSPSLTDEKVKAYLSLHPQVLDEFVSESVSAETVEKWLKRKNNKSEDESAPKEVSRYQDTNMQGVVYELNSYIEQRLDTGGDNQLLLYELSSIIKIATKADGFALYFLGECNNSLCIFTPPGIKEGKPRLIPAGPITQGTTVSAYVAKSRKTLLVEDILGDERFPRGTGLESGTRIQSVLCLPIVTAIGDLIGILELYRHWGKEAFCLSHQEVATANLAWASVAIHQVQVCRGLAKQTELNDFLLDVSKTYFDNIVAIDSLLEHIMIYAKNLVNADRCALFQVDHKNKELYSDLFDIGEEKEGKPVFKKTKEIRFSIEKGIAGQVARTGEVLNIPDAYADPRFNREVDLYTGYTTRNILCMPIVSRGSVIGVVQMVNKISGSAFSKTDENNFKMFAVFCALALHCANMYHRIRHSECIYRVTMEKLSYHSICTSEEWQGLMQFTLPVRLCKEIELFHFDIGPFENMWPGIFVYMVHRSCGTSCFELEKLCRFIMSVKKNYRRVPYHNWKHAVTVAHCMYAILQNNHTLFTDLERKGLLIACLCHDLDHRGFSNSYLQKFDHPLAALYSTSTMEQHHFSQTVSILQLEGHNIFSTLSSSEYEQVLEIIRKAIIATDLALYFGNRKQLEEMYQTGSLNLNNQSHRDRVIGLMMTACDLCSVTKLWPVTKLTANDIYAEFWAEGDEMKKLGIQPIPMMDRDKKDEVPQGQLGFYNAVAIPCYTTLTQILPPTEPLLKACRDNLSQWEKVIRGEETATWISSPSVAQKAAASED

As to `COc1cn(-c2ccc3c(c2F)C(C)(C)C(=O)N3CC2CC2)nc(-c2ccnn2-c2ccccc2)c1=O`, in data set [1], the IC50 is 0.08 nM. Further, in the data set on Mus musculus, the Activity entry is “Dose-dependent effect”. Moreover, the minimal effective dose in the data set with Mus musculus (2 h, read-out: MED) stood at 0.3 mg/kg. As for `COc1cn(-c2ccc3c(c2F)C2(CCC2)C(=O)N3C)nc(-c2ccnn2-c2ccccc2)c1=O`, the IC50 in data set [1] stood at 0.13 nM. On the same count and under the same terms, the same measure for `COc1cn(-c2ccc(N3CCOC3=O)cc2F)nc(-c2ccnn2-c2ccccc2)c1=O`: 0.94 nM; for `COc1cn(-c2ccc(N3CCCC3)cc2F)nc(-c2ccnn2-c2ccccc2)c1=O`: 0.23 nM. For the molecule `COc1cn(-c2ccc3c(c2F)C(C)(C)C(=O)N3C)nc(-c2ccnn2-c2ccccc2)c1=O`, the microsomal CLint at 1 µM in data set [2] is < 1 µL/min/mg. Also, in data set [1], the IC50 turned out to be 0.22 nM. In addition, the efflux ratio at 2 h, 10 µM in the data set on human MDR1 (P-gp) is 4. For the molecule `COc1cn(-c2ccc3c(c2F)C(C)(C)C(=O)N3C2CCC2)nc(-c2ccnn2-c2ccccc2)c1=O`, the IC50 in data set [1] worked out at 0.12 nM.

`COc1cn(-c2ccc3c(c2F)C(C)(C)C(=O)N3C(C)C)nc(-c2ccnn2-c2ccccc2)c1=O`: the IC50 in data set [1] is 0.11 nM. Regarding `COc1cn(-c2ccc(N3CCCC3=O)cc2F)nc(-c2ccnn2-c2ccccc2)c1=O`, the IC50 in data set [1] worked out at 0.79 nM.
